Laboratory results reported in ChEMBL document CHEMBL1255219, “Discovery of a β-d-2'-deoxy-2'-α-fluoro-2'-β-C-methyluridine nucleotide prodrug (PSI-7977) for the treatment of hepatitis C virus” (J Med Chem, 2010).

Assays:
Hepatitis C virus [1] = experiment: Antiviral activity against HCV infected in human clone A cells; type: functional, Hepacivirus hominis
Method in brief: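 Clone A replicon cells seeded at 1500 cells/well. Compounds serially diluted in G418-free culture medium and added, then incubated 4 days at 37 °C in 5% CO2. HCV RNA quantified by real-time RT-PCR as ΔCt relative to the mean no-drug control.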

Hepatitis C virus [2] = experiment: Antiviral activity against HCV infected in human clone A cells assessed as inhibition of cellular rRNA replication at 50 uM; type: functional, Hepacivirus hominis

| EC90 (Hepatitis C virus [1]; Hepatitis C virus) | Structure (SMILES) | inhibition at 50 µM (Hepatitis C virus [2]) | EC90 (Hepatitis C virus [1]) |
| --- | --- | --- | --- |
| 15600 nM | COC(=O)[C@H](Cc1c[nH]c2ccccc12)NP(=O)(OC[C@H]1O[C@@H](n2ccc(=O)[nH]c2=O)[C@](C)(F)[C@@H]1O)Oc1ccccc1 (stereo partly drawn) | 68.4% | – |
| 60 nM | CCC(C)OC(=O)[C@H](C)NP(=O)(OC[C@H]1O[C@@H](n2ccc(=O)[nH]c2=O)[C@](C)(F)[C@@H]1O)Oc1ccccc1 (stereo partly drawn) | 93.8% | – |
| > 50000 nM | CCCCCOC(=O)[C@H](C)NP(=O)(OC[C@H]1O[C@@H](n2ccc(=O)[nH]c2=O)[C@](C)(F)[C@@H]1O)Oc1ccccc1 (stereo partly drawn) | 92% | – |
| 1720 nM | C[C@H](NP(=O)(OC[C@H]1O[C@@H](n2ccc(=O)[nH]c2=O)[C@](C)(F)[C@@H]1O)Oc1ccccc1)C(=O)OCCF (stereo partly drawn) | 43.8% | – |
| 6800 nM | C[C@H](NP(=O)(OC[C@H]1O[C@@H](n2ccc(=O)[nH]c2=O)[C@](C)(F)[C@@H]1O)Oc1ccccc1)C(=O)OCC(F)F (stereo partly drawn) | 38.3% | – |
| 18500 nM | C[C@H](NP(=O)(OC[C@H]1O[C@@H](n2ccc(=O)[nH]c2=O)[C@](C)(F)[C@@H]1O)Oc1ccccc1)C(=O)Oc1ccccc1 (stereo partly drawn) | 0% | – |
| 130 nM | C[C@H](NP(=O)(OC[C@H]1O[C@@H](n2ccc(=O)[nH]c2=O)[C@](C)(F)[C@@H]1O)Oc1ccccc1)C(=O)OCc1ccccc1 (stereo partly drawn) | 74.3% | – |
| 240 nM | C[C@H](NP(=O)(OC[C@H]1O[C@@H](n2ccc(=O)[nH]c2=O)[C@](C)(F)[C@@H]1O)Oc1ccccc1)C(=O)OCc1ccc(F)cc1 (stereo partly drawn) | 0% | – |
| 690 nM | COC(=O)[C@H](C)NP(=O)(OC[C@H]1O[C@@H](n2ccc(=O)[nH]c2=O)[C@](C)(F)[C@@H]1O)Oc1ccc(F)cc1 (stereo partly drawn) | 16.8% | – |
| 580 nM | COC(=O)[C@H](C)NP(=O)(OC[C@H]1O[C@@H](n2ccc(=O)[nH]c2=O)[C@](C)(F)[C@@H]1O)Oc1ccc(Cl)cc1 (stereo partly drawn) | 62.8% | – |
| 2110 nM | COC(=O)[C@H](C)NP(=O)(OC[C@H]1O[C@@H](n2ccc(=O)[nH]c2=O)[C@](C)(F)[C@@H]1O)Oc1ccc(Br)cc1 (stereo partly drawn) | 30.8% | – |
| 450 nM | COC(=O)[C@H](C)NP(=O)(OC[C@H]1O[C@@H](n2ccc(=O)[nH]c2=O)[C@](C)(F)[C@@H]1O)Oc1ccc(Cl)c(Cl)c1 (stereo partly drawn) | 63.7% | – |
| 690 nM | COC(=O)[C@H](C)NP(=O)(OC[C@H]1O[C@@H](n2ccc(=O)[nH]c2=O)[C@](C)(F)[C@@H]1O)Oc1ccc(Cl)cc1Cl (stereo partly drawn) | 10.9% | – |
| 90 nM | COC(=O)[C@H](C)NP(=O)(OC[C@H]1O[C@@H](n2ccc(=O)[nH]c2=O)[C@](C)(F)[C@@H]1O)Oc1cccc2ccccc12 (stereo partly drawn) | 95.4% | – |
| > 50000 nM | CCOP(=O)(N[C@@H](C)C(=O)OC)OC[C@H]1O[C@@H](n2ccc(=O)[nH]c2=O)[C@](C)(F)[C@@H]1O (stereo partly drawn) | 16.8% | – |
| 22100 nM | COC(=O)CNP(=O)(OC[C@H]1O[C@@H](n2ccc(=O)[nH]c2=O)[C@](C)(F)[C@@H]1O)Oc1ccccc1 (stereo partly drawn) | 0% | – |

| EC90 (Hepatitis C virus [1]; Hepatitis C virus) | Structure (SMILES) | inhibition at 50 µM (Hepatitis C virus [2]) | EC90 (Hepatitis C virus [1]) |
| --- | --- | --- | --- |
| 1610 nM | CC[C@H](NP(=O)(OC[C@H]1O[C@@H](n2ccc(=O)[nH]c2=O)[C@](C)(F)[C@@H]1O)Oc1ccccc1)C(=O)OC (stereo partly drawn) | 0% | – |
| > 50000 nM | COC(=O)[C@@H](NP(=O)(OC[C@H]1O[C@@H](n2ccc(=O)[nH]c2=O)[C@](C)(F)[C@@H]1O)Oc1ccccc1)C(C)C (stereo partly drawn) | 0% | – |
| 5400 nM | COC(=O)[C@H](CC(C)C)NP(=O)(OC[C@H]1O[C@@H](n2ccc(=O)[nH]c2=O)[C@](C)(F)[C@@H]1O)Oc1ccccc1 (stereo partly drawn) | 0% | – |
| 60100 nM | COC(=O)[C@H](CCSC)NP(=O)(OC[C@H]1O[C@@H](n2ccc(=O)[nH]c2=O)[C@](C)(F)[C@@H]1O)Oc1ccccc1 (stereo partly drawn) | 24.1% | – |
| 57600 nM | COC(=O)[C@H](Cc1ccccc1)NP(=O)(OC[C@H]1O[C@@H](n2ccc(=O)[nH]c2=O)[C@](C)(F)[C@@H]1O)Oc1ccccc1 (stereo partly drawn) | 20.6% | – |
| 2200 nM | COC(=O)C(C)(C)NP(=O)(OC[C@H]1O[C@@H](n2ccc(=O)[nH]c2=O)[C@](C)(F)[C@@H]1O)Oc1ccc(F)cc1 (stereo partly drawn) | 0% | – |
| > 50000 nM | COC(=O)C1(NP(=O)(OC[C@H]2O[C@@H](n3ccc(=O)[nH]c3=O)[C@](C)(F)[C@@H]2O)Oc2ccc(F)cc2)CC1 (stereo partly drawn) | 0% | – |
| 980 nM | CCOC(=O)[C@H](C)NP(=O)(OC[C@H]1O[C@@H](n2ccc(=O)[nH]c2=O)[C@](C)(F)[C@@H]1O)Oc1ccccc1 (stereo partly drawn) | 36.9% | – |
| 90 nM | CCCCOC(=O)[C@H](C)NP(=O)(OC[C@H]1O[C@@H](n2ccc(=O)[nH]c2=O)[C@](C)(F)[C@@H]1O)Oc1ccccc1 (stereo partly drawn) | 79.6% | – |
| 390 nM | CCOC(=O)[C@H](C)NP(=O)(OC[C@H]1O[C@@H](n2ccc(=O)[nH]c2=O)[C@](C)(F)[C@@H]1O)Oc1ccc(Cl)cc1 (stereo partly drawn) | 0% | – |
| 360 nM | CCOC(=O)[C@H](C)NP(=O)(OC[C@H]1O[C@@H](n2ccc(=O)[nH]c2=O)[C@](C)(F)[C@@H]1O)Oc1ccc(Br)cc1 (stereo partly drawn) | 80.5% | – |
| 570 nM | CC(C)OC(=O)[C@H](C)NP(=O)(OC[C@H]1O[C@@H](n2ccc(=O)[nH]c2=O)[C@](C)(F)[C@@H]1O)Oc1ccc(Br)cc1 (stereo partly drawn) | 0% | – |
| 54 nM | C[C@H](NP(=O)(OC[C@H]1O[C@@H](n2ccc(=O)[nH]c2=O)[C@](C)(F)[C@@H]1O)Oc1ccc(Cl)cc1)C(=O)OC1CCCCC1 (stereo partly drawn) | 66.9% | – |
| 39 nM | C[C@H](NP(=O)(OC[C@H]1O[C@@H](n2ccc(=O)[nH]c2=O)[C@](C)(F)[C@@H]1O)Oc1ccc(Br)cc1)C(=O)OC1CCCCC1 (stereo partly drawn) | 91.5% | – |
| – | CC(C)OC(=O)C(C)N[P@](=O)(OC[C@H]1O[C@@H](n2ccc(=O)[nH]c2=O)[C@](C)(F)[C@@H]1O)Oc1ccccc1 (single isomer, unassigned) [SOFOSBUVIR] | – | > 50000 nM |
| 3900 nM | CC(C)C(=O)OC[C@H]1O[C@@H](n2ccc(N)nc2=O)[C@](C)(F)[C@@H]1OC(=O)C(C)C [MERICITABINE] | 0% | – |
